Data: ChEMBL document CHEMBL4177768, “Synthesis and Biological Evaluation of Derivatives of Indoline as Highly Potent Antioxidant and Anti-inflammatory Agents” (J Med Chem, 2018)
Calls of active or inactive are those of the source. The calls are words filed in the database; no cut-off is given here.

Key:
RAW264.7 [1] = test: Antiinflammatory activity in mouse RAW264.7 cells assessed as reduction in LPS-induced TNF-alpha production at 1 pM to 100 nM incubated for 2 hrs prior to LPS challenge measured after 8 hrs by ELISA; format: functional, cell-based
Outline: (§1)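 RAW 264.7 macrophages were plated at 1×10^5 per well, grown overnight and washed with PBS. Compounds in water (final 1 pM-100 nM, medium with 2% FCS) were added 2 h at 37 °C before E. coli 0111:B4 LPS, 2.5 µg/mL. TNF-α was sampled at 8 h; IL-6 and nitrite (Griess) at 24 h. ELISA was used for cytokines. Values are % of the LPS + medium value in each experiment. Budesonide was the reference. 2-3 experiments, 6 wells per concentration.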

[2] = Cytotoxicity against mouse RAW264.7 cells assessed as cell viability at 10^-10 M after 24 hrs by MTT assay relative to control; format: cell-based; details: read-out: Activity
Outline: (§2)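 RAW 264.7 cells, seeded at 1×10^4 cells/mL and incubated 24 h, were exposed to compound from 1 pM to 100 nM. Viability was read by MTT (final 0.5 mg/mL, 1 h at 37 °C), with formazan dissolved in DMSO and OD at 570 nm. Results are compared with medium-only cells.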

[3] = Cytotoxicity against mouse RAW264.7 cells assessed as cell viability at 10^-12 M after 24 hrs by MTT assay relative to control; format: cell-based; details: read-out: Activity; outline: as §2
[4] = Cytotoxicity against mouse RAW264.7 cells assessed as cell viability at 10^-8 M after 24 hrs by MTT assay relative to control; format: cell-based; details: read-out: Activity; outline: as §2
[5] = Cytotoxicity against mouse RAW264.7 cells assessed as cell viability at 10^-7 M after 24 hrs by MTT assay relative to control; format: cell-based; details: read-out: Activity; outline: as §2
[6] = Cytotoxicity against mouse RAW264.7 cells assessed as cell viability at 10^-11 M after 24 hrs by MTT assay relative to control; format: cell-based; details: read-out: Activity; outline: as §2
RAW264.7 [7] = test: Antiinflammatory activity in mouse RAW264.7 cells assessed as reduction in LPS-induced nitric oxide production at 1 pM to 100 nM incubated for 2 hrs prior to LPS challenge measured after 24 hrs by Griess assay; format: functional, cell-based; outline: as §1
RAW264.7 [8] = test: Cytoprotective activity against H2O2-induced oxidative stress in mouse RAW264.7 cells assessed as cell viability at 1 pM incubated for 2 hrs prior to H2O2 addition measured after 24 hrs by MTT assay (reference value: 68 to 72.8%); format: functional; details: read-out: Activity
RAW264.7 [9] = test: Antiinflammatory activity in mouse RAW264.7 cells assessed as reduction in LPS-induced IL6 production at 1 pM to 100 nM incubated for 2 hrs prior to LPS challenge measured after 24 hrs by ELISA; format: functional, cell-based; outline: as §1
[10] = Cytotoxicity against mouse RAW264.7 cells assessed as cell viability at 10^-9 M after 24 hrs by MTT assay relative to control; format: cell-based; details: read-out: Activity; outline: as §2
RAW264.7 [11] = test: Antiinflammatory activity in mouse RAW264.7 cells assessed as reduction in LPS-induced IL-6 production at 100 pM to 100 nM incubated for 2 hrs prior to LPS challenge measured after 24 hrs by ELISA; format: functional, cell-based; outline: as §1
RAW264.7 [12] = test: Antiinflammatory activity in mouse RAW264.7 cells assessed as reduction in LPS-induced TNF-alpha production at 100 pM to 100 nM incubated for 2 hrs prior to LPS challenge measured after 8 hrs by ELISA; format: functional, cell-based; outline: as §1
RAW264.7 [13] = test: Cytoprotective activity against H2O2-induced oxidative stress in mouse RAW264.7 cells assessed as decrease in caspase-3 activity at 1 pM incubated for 4 hrs prior to H2O2 addition measured after 90 mins by caspase-GloR reagent-based luminescence assay relative to control; format: functional; set-up: scale not given: the % may be the effect or the level left
Outline: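 RAW 264.7 macrophages were pretreated with compound (1 pM or 1 nM) 4 h before H2O2 100 µM. Medium was replaced with fresh DMEM after 90 min and plates were incubated overnight. Caspase-Glo 3/7 reagent was added and luminescence read after 30 min at room temperature. Mean ± SD, 4-6 replicates.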

Mus musculus [14] = test: Antiinflammatory activity in Balb/C mouse assessed as reduction in LPS-induced IL6 production in spleen at 1 umol/kg, sc administered LPS 15 mins post compound treatment measured after 4 hrs by ELISA; format: functional, organism-based
Outline: (§3)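 Male Balb/C mice, 7-8 weeks old, given compound sc (0.1, 1 or 10 µmoles/kg) or saline. LPS 10 mg/kg was given ip 15 min later, and mice were killed 4 h after that. Spleens were homogenized in PBS with protease inhibitor and centrifuged at 14,000 g, 4 °C. Cytokines in plasma and tissue supernatants were measured by ELISA, with protein by BCA. Dexamethasone 5.6 µmoles/kg was the reference. n = 8-10 mice per treatment.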

RAW264.7 [15] = test: Cytoprotective activity against H2O2-induced oxidative stress in mouse RAW264.7 cells assessed as decrease in LDH release at 1 pM incubated for 2 hrs prior to H2O2 addition by colorimetric assay relative to control; set-up: scale not given: the % may be the effect or the level left
Mus musculus [16] = test: Acute toxicity in Balb/C mouse assessed as change in water intake at 100 umol/kg, sc measured over 72 hrs; format: organism-based; details: in vivo
Outline: (§4)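 Male Balb/C mice, 24-28 g, groups of 3; single sc injection of compound at 100 μmoles/kg or saline (1 mL/100 g). Food and water intake, body weight and general activity monitored over 72 h against saline-injected animals.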

Mus musculus [17] = test: Antiinflammatory activity in Balb/C mouse assessed as reduction in LPS-induced IL6 production in liver at 0.1 to 10 umol/kg, sc administered LPS 15 mins post compound treatment measured after 4 hrs by ELISA; format: functional, organism-based
Mus musculus [18] = test: Acute toxicity in Balb/C mouse assessed as change in food intake at 100 umol/kg, sc measured over 72 hrs; format: organism-based; details: in vivo; outline: as §4
RAW264.7 [19] = test: Cytoprotective activity against H2O2-induced oxidative stress in mouse RAW264.7 cells assessed as cell viability at 10 nM incubated for 2 hrs prior to H2O2 addition measured after 24 hrs by MTT assay (reference value: 68 to 72.8%); format: functional; details: read-out: Activity
Mus musculus [20] = test: Acute toxicity in Balb/C mouse assessed as change in activity at 100 umol/kg, sc measured over 72 hrs; format: organism-based; details: in vivo; outline: as §4
Mus musculus [21] = test: Antiinflammatory activity in Balb/C mouse assessed as reduction in LPS-induced TNF-alpha production in plasma at 1 umol/kg, sc administered LPS 15 mins post compound treatment measured after 4 hrs by ELISA; format: functional, organism-based; outline: as §3
Mus musculus [22] = test: Antiinflammatory activity in Balb/C mouse assessed as reduction in LPS-induced IL6 production in brain at 0.1 to 10 umol/kg, sc administered LPS 15 mins post compound treatment measured after 4 hrs by ELISA; format: functional, organism-based
RAW264.7 [23] = test: Antiinflammatory activity in mouse RAW264.7 cells assessed as reduction in LPS-induced IL-6 production at 1 nM incubated for 2 hrs prior to LPS challenge measured after 24 hrs by ELISA; format: functional; outline: as §1
Mus musculus [24] = test: Antiinflammatory activity in Balb/C mouse assessed as reduction in LPS-induced TNF-alpha production in spleen at 1 umol/kg, sc administered LPS 15 mins post compound treatment measured after 4 hrs by ELISA; format: functional, organism-based; outline: as §3
RAW264.7 [25] = test: Antiinflammatory activity in mouse RAW264.7 cells assessed as reduction in LPS-induced IL-6 production at 100 pM incubated for 2 hrs prior to LPS challenge measured after 24 hrs by ELISA; format: functional; outline: as §1
RAW264.7 [26] = test: Cytoprotective activity against H2O2-induced oxidative stress in mouse RAW264.7 cells assessed as decrease in LDH release at 1 pM incubated for 2 hrs prior to H2O2 addition by colorimetric assay relative to control; format: functional; set-up: scale not given: the % may be the effect or the level left
Outline: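 RAW 264.7 cells were seeded and pretreated with compound before H2O2 100 µM, in serum-free medium. Collected medium was centrifuged and incubated with reaction mix 30 min at room temperature. LDH was measured as NADH formation by colorimetric read at 490 nm. n = 8-10 replicates per concentration.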

Mus musculus [27] = test: Acute toxicity in Balb/C mouse assessed as change in body weight at 100 umol/kg, sc measured over 72 hrs; format: organism-based; details: in vivo; outline: as §4
Mus musculus [28] = test: Antiinflammatory activity in Balb/C mouse assessed as reduction in LPS-induced IL6 production in plasma at 1 umol/kg, sc administered LPS 15 mins post compound treatment measured after 4 hrs by ELISA; format: functional, organism-based; outline: as §3
RAW264.7 [29] = test: Antiinflammatory activity in mouse RAW264.7 cells assessed as reduction in LPS-induced nitric oxide production at 100 pM incubated for 2 hrs prior to LPS challenge measured after 24 hrs by Griess assay; format: functional; outline: as §1
RAW264.7 [30] = test: Antiinflammatory activity in mouse RAW264.7 cells assessed as reduction in LPS-induced TNF-alpha production at 1 nM incubated for 2 hrs prior to LPS challenge measured after 8 hrs by ELISA; format: functional; outline: as §1
RAW264.7 [31] = test: Antiinflammatory activity in mouse RAW264.7 cells assessed as reduction in LPS-induced TNF-alpha production at 100 pM incubated for 2 hrs prior to LPS challenge measured after 8 hrs by ELISA; format: functional; outline: as §1
RAW264.7 [32] = test: Antiinflammatory activity in mouse RAW264.7 cells assessed as reduction in LPS-induced nitric oxide production at 1 nM incubated for 2 hrs prior to LPS challenge measured after 24 hrs by Griess assay; format: functional; outline: as §1

Row | SMILES | Activity (RAW264.7 [1]) | viability at 24 h, 0.0001 µM [2] [%] | viability at 24 h, 1e-06 µM [3] [%] | viability at 24 h, 0.01 µM [4] [%] | viability at 24 h, 0.1 µM [5] [%] | viability at 24 h, 1e-05 µM [6] [%] | Activity (RAW264.7 [7]) | viability at 1 pM (RAW264.7 [8]) [%] | Activity (RAW264.7 [9]) | viability at 24 h, 0.001 µM [10] [%] | Activity (RAW264.7 [25]) | further results
1 | CC(C)NC(=O)CCN1CCc2cc(Cl)ccc21 | inactive | 98.2 | 95.6 | 104 | 103 | 96.3 | inactive | 95.7 | inactive | 97.9 |  | 
2 | CCCC1O[C@@H]2C[C@H]3[C@@H]4CCC5=CC(=O)C=C[C@]5(C)[C@H]4[C@@H](O)C[C@]3(C)[C@]2(C(=O)CO)O1 (some centres not stated) |  |  |  |  |  |  | Active |  |  |  |  | Activity (RAW264.7 [11]): Active; Activity (RAW264.7 [12]): Active
3 | COC(=O)CCN1CCc2ccccc21.Cl | Active | 93.3 | 95 | 91.8 | 90.8 | 91.5 | Active |  |  | 92.6 | Active | Activity (RAW264.7 [13]): 60%; Activity (Mus musculus [14]): Active; Activity (RAW264.7 [15]): 16%; Activity (Mus musculus [16]): Non-Toxic; Activity (Mus musculus [17]): Active; Activity (Mus musculus [18]): Non-Toxic; viability at 0.01 µM (RAW264.7 [19]): 85.9%; Activity (Mus musculus [20]): Non-Toxic; Activity (Mus musculus [21]): Active; Activity (Mus musculus [22]): Active; Activity (RAW264.7 [23]): Active; Activity (Mus musculus [24]): Active; Activity (RAW264.7 [26]): 16%; Activity (Mus musculus [27]): Non-Toxic; Activity (Mus musculus [28]): Active
4 | COC(=O)CCN1CCc2ccc(C)cc21 | inactive |  |  |  |  |  | inactive |  | inactive |  |  | viability at 0.01 µM (RAW264.7 [19]): 87.2%
5 | COC(=O)CCC1CNc2ccccc21 (configuration not stated) |  | 96.6 | 99.5 | 94.5 | 92.9 | 93.2 |  |  |  | 97.1 | Active | Activity (RAW264.7 [29]): Active; Activity (RAW264.7 [23]): Active; Activity (RAW264.7 [30]): Active; Activity (RAW264.7 [31]): Active; Activity (RAW264.7 [32]): Active
6 | COC(=O)CCN1CCc2cc(OC)ccc21.Cl |  |  |  |  |  |  | Active | 91 |  |  |  | Activity (RAW264.7 [13]): 60%; Activity (RAW264.7 [15]): 16%; Activity (RAW264.7 [26]): 16%
7 | COc1ccc2c(c1)CCN2CCCO.Cl | Active | 93.9 | 91.9 | 91.4 | 91.9 | 93.4 | Active | 95.6 | Active | 95.3 | 50% | Activity (Mus musculus [14]): Active; Activity (RAW264.7 [29]): 50%; Activity (Mus musculus [17]): Active; Activity (Mus musculus [21]): Active; Activity (Mus musculus [22]): Active; Activity (Mus musculus [24]): Active; Activity (RAW264.7 [31]): 50%; Activity (Mus musculus [28]): Active
